Source: ChEMBL document CHEMBL2057142, “Discovery and optimization of novel fatty acid transport protein 1 (FATP1) inhibitors” (Bioorg Med Chem Lett, 2012)

What was measured:
[1] = biological target: Long-chain fatty acid transport protein 1 (Homo sapiens, UniProt Q6PCB7); test: Inhibition of human recombinant FATP1 acyl-coA synthetase activity using [14C]oleic acid as substrate
[2] = biological target: Long-chain fatty acid transport protein 1 (Mus musculus, UniProt Q60714); test: Inhibition of mouse recombinant FATP1 acyl-coA synthetase activity using [14C]oleic acid as substrate
[3] = Metabolic stability in rat blood assessed as compound remaining after 2 hrs; assay type: ADME, tissue-based; details: read-out: Stability
Outline: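 Test compound incubated with rat blood for 2 h; parent compound remaining (%) measured.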

[4] = test system: Mus musculus; test: Drug metabolism in iv dosed mouse assessed as 2-(4-ethyl-5-((phenylamino)methyl)-4H-1,2,4-triazol-3-ylthio)-N-(4-(1-hydroxypropyl)phenyl)acetamide formation after 5 mins by LC/MS/MS analysis; assay type: ADME, organism-based; details: in vivo
Outline: (§1)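 Compound dosed intravenously to mouse; blood sampled at 5 min and metabolites identified by LC–MS/MS analysis.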

[5] = test system: Mus musculus; test: Drug metabolism in iv dosed mouse assessed as 2-(4-ethyl-5-((phenylamino)methyl)-4H-1,2,4-triazol-3-ylthio)acetic acid formation after 5 mins by LC/MS/MS analysis; assay type: ADME, organism-based; details: in vivo; outline: as §1
[6] = Tmax in rat at 10 mg/kg, po; assay type: ADME, organism-based; parameters: dose 10 mg/kg, route oral; details: in vivo
Outline: (§2)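 Rats dosed orally at 10 mg/kg in DMA/PG/(20% HPβCD in saline) 10:10:80; plasma levels measured, values averaged from two rats.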

[7] = Half life in rat at 1 mg/kg, iv; assay type: ADME, organism-based; parameters: dose 1 mg/kg, route intravenous; details: in vivo
Outline: (§3)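 Intravenous dosing to rats at 1 mg/kg in DMA/PG/(20% HPβCD in saline) 10:10:80; plasma pharmacokinetic parameters averaged from two rats.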

[8] = Clearance in rat at 1 mg/kg, iv; assay type: ADME, organism-based; parameters: dose 1 mg/kg, route intravenous; details: in vivo; outline: as §3
[9] = Cmax in rat at 10 mg/kg, po; assay type: ADME, organism-based; parameters: dose 10 mg/kg, route oral; details: in vivo; outline: as §2
[10] = Oral bioavailability in rat at 10 mg/kg; assay type: ADME, organism-based; details: in vivo; outline: as §2
[11] = Volume of distribution in rat at 1 mg/kg, iv; assay type: ADME, organism-based; parameters: dose 1 mg/kg, route intravenous; details: in vivo; outline: as §3
[12] = AUC in rat at 10 mg/kg, po; assay type: ADME, organism-based, Plasma; parameters: dose 10 mg/kg, route oral; details: plasma; outline: as §2
[13] = biological target: Long-chain fatty acid transport protein 1 (Mus musculus) (UniProt Q60714); test: Inhibition of mouse recombinant FATP1 acyl-coA synthetase activity using [14C]oleic acid as substrate at 10 uM
Outline: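 Same radiometric acyl-CoA synthetase assay with 10 μM [1-¹⁴C] oleic acid, 0.5 mM ATP, 0.5 mM CoA, 5 mM MgCl₂ in Tris-HCl pH 7.4 buffer with Triton X-100 and DTT; test compound at 10 μM, read-out as percent inhibition of ACS activity.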

Long-chain fatty acid transport protein 1 (Homo sapiens, UniProt Q6PCB7), sequence (Q6PCB7 whole entry): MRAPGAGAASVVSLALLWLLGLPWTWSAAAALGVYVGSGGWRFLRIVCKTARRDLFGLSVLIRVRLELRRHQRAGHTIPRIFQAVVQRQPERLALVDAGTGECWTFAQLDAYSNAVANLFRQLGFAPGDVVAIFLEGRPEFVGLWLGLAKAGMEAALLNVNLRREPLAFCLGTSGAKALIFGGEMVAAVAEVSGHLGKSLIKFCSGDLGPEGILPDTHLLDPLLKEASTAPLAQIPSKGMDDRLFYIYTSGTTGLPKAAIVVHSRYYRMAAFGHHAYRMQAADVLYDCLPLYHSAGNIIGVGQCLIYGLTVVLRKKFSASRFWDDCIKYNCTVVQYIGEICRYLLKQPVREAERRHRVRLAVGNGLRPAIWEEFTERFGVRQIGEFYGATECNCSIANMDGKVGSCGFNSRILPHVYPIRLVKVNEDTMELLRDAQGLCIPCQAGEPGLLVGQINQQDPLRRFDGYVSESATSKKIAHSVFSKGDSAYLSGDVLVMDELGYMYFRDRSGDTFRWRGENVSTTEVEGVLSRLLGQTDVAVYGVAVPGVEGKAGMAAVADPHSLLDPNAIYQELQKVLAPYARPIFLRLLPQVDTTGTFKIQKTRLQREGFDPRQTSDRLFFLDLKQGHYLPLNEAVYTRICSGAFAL
Long-chain fatty acid transport protein 1 (Mus musculus, UniProt Q60714), sequence (Q60714 whole entry): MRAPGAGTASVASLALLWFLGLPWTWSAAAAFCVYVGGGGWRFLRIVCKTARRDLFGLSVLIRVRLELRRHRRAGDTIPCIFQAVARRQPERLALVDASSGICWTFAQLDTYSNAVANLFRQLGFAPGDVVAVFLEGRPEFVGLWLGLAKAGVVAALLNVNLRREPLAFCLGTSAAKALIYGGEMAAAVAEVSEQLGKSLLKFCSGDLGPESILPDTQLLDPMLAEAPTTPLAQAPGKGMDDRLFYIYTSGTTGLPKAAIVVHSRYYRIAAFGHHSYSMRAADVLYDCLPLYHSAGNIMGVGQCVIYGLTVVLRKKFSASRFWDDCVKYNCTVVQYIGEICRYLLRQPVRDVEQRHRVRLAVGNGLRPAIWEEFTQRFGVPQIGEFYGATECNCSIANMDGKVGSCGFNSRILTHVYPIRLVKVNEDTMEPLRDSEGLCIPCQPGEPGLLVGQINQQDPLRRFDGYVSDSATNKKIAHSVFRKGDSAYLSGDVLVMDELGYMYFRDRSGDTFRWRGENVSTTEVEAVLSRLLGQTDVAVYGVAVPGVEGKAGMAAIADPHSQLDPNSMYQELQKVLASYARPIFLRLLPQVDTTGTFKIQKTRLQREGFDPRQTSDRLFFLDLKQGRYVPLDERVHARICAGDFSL
Long-chain fatty acid transport protein 1 (Mus musculus), sequence (Q60714 whole entry, looked up): as the sequence (Q60714 whole entry) above

SMILES | IC50 [1] [µM] | IC50 [2] [µM] | also measured
CCOC(=O)c1ccc2c(c1)CCN2C(=O)CSc1nnc(CNc2ccccc2)n1CC | > 1 | > 10 | –
CCNC(=O)c1ccc(NC(=O)CSc2nnc(CNc3ccccc3)n2CC)cc1 | > 1 | > 10 | –
CCOC(=O)c1ccc2oc(CSc3nnc(CNc4ccccc4)n3CC)nc2c1 | 0.68 | 0.84 | remaining at 2 h [3]: 0%
CCC(=O)c1ccc(NC(=O)CSc2nnc(CNc3ccccc3)n2CC)cn1 | 0.4 | 1.5 | –
CCn1c(CNc2ccccc2)nnc1SCC(=O)Nc1ccc(C(=O)O)cc1 | > 1 | > 10 | –
CCn1c(CNc2ccccc2)nnc1SCC(=O)Nc1ccc(C(=O)c2ccccc2)cc1 | > 1 | > 10 | –
CCC(=O)c1ccc(NC(=O)CSc2nnc(CNc3ccccc3)n2CC)cc1 | 0.4 | 1 | Drug metabolism [4]: Active; Drug metabolism [5]: Active; remaining at 2 h [3]: 28%
CCn1c(CNc2ccccc2)nnc1SCc1nc2cc(C(F)(F)F)ccc2o1 | 0.36 | 0.36 | Tmax [6]: 19.8 min; half-life [7]: 73.8 min; clearance [8]: 56 mL/min/kg; Cmax [9]: 220 ng/mL; bioavailability [10]: 9.2%; Vd [11]: 1.86 L/kg; AUC [12]: 280 ng·h/mL
CCn1c(CNc2ccccc2)nnc1SCc1nc2ccccc2o1 | > 1 | > 10 | –
CCC(=O)c1ccc(N(CC)C(=O)CSc2nnc(CNc3ccccc3)n2CC)cc1 | > 1 | > 10 | –
CCn1c(CNc2ccccc2)nnc1SCC(=O)Nc1ccc(OC)cc1 | > 1 | > 10 | –
CCC(=O)c1ccc2oc(CS(=O)(=O)c3nnc(CNc4ccccc4)n3CC)nc2c1 | 1.67 | 11.9 | remaining at 2 h [3]: 44%
CCn1c(CNc2ccccc2)nnc1SCC(=O)Nc1ccc(C(C)=O)cc1 | > 1 | – | inhibition [13]: 63%
CCn1c(CNc2ccccc2)nnc1SCc1nc2cc(C(=O)C(C)C)ccc2o1 | 0.6 | 0.52 | remaining at 2 h [3]: 42%
CCCC(=O)c1ccc(NC(=O)CSc2nnc(CNc3ccccc3)n2CC)cc1 | 0.23 | 1.1 | –
C=CCn1c(CNc2ccccc2)nnc1SCC(=O)Nc1ccc(OC)cc1 | 6.6 | > 10 | –
CC/C(=N/O)c1ccc2oc(CSc3nnc(CNc4ccccc4)n3CC)nc2c1 | 0.26 | 0.2 | remaining at 2 h [3]: 100%
CCn1c(CNc2ccccc2)nnc1SCc1nc2cc(OC(F)(F)F)ccc2o1 | 0.1 | 0.091 | Tmax [6]: 19.8 min; half-life [7]: 61.2 min; clearance [8]: 52 mL/min/kg; Cmax [9]: 190 ng/mL; bioavailability [10]: 5.4%; Vd [11]: 1.73 L/kg; AUC [12]: 200 ng·h/mL; remaining at 2 h [3]: 100%
CCOC(=O)c1ccc2c(c1)CCCN2C(=O)CSc1nnc(CNc2ccccc2)n1CC | > 1 | 2.9 | –
CCn1c(CNc2ccccc2)nnc1SCC(=O)Nc1ccccc1 | > 1 | > 10 | –
CCOC(=O)c1ccc(NC(=O)CSc2nnc(CNc3ccccc3)n2CC)cc1 | 0.33 | 1.1 | –
